Values after ≈ are worked out from the molar mass of the structure shown.
How the values were obtained:
[1] = Cytotoxicity against African green monkey Vero cells assessed as cell growth inhibition after 48 hrs by neutral red dye based assay; assay type: toxicity, Chlorocebus sabaeus
In short: (§1)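 Cells kept in RPMI-1640 with 10% bovine serum and 60 µg/mL amikacin, 37 °C, 5% CO2. Seeded at 25,000 cells/well, left 24 h to adhere. Samples diluted in RPMI added, highest final concentration 10 µg/mL. Growth measured by neutral red uptake after 48 h exposure.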

[2] = Cytotoxicity against human SK-MEL cells assessed as cell growth inhibition after 48 hrs by neutral red dye based assay; assay type: functional; in short: as §1
Plasmodium falciparum = assay: Antimalarial activity against Plasmodium falciparum D6 infected in RBC after 48 hrs by lactate dehydrogenase assay; assay type: functional; conditions: D6, 48 h
In short: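 Parasites grown in A+ human erythrocytes in RPMI 1640 with 10% A+ human serum, 25 mM HEPES, 27 mM bicarbonate, 60 µg/mL amikacin, 37 °C under 90% N2/5% O2/5% CO2. Infected cells exposed 48 h in microtiter wells, highest concentration 4.8 µg/mL. Growth read by Malstat reagent (parasite LDH) with nitro blue tetrazolium reduction, absorbance 630 nm.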

[3] = Cytotoxicity against human BT549 cells assessed as cell growth inhibition after 48 hrs by neutral red dye based assay; assay type: functional; conditions: BT-549, 48 h; in short: as §1
[4] = Cytotoxicity against human SKOV3 cells assessed as cell growth inhibition after 48 hrs by neutral red dye based assay; assay type: functional; conditions: SK-OV-3, 48 h; in short: as §1
Pseudomonas aeruginosa = assay: Antimicrobial activity against Pseudomonas aeruginosa ATCC 15442; assay type: functional
In short: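 Pseudomonas grown 24 h in trypticase soy broth, diluted 1:50. Combined with diluted samples in 96-well plates, top final concentration 50 µg/mL (≤2.5% DMSO), 37 °C incubation. Growth read at 630 nm. MIC is the lowest tested concentration inhibiting 80% of growth versus controls; IC50 from concentration versus % growth graphs.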

[5] = Inhibition of Candida albicans DNA topoisomerase 1 using pHOT1 as substrate after 30 mins by agarose gel electrophoresis
In short: (§2)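 Relaxation of supercoiled to relaxed DNA by TopoI measured with a commercial TopoI drug kit following kit protocol. IC50 calculated from dose-response curves of % inhibition versus concentration.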

DNA topoisomerase 1 = target: T1, DNA topoisomerase 1 (Homo sapiens, UniProt P11387); assay: Inhibition of human DNA topoisomerase 1 using pHOT1 as substrate after 30 mins by agarose gel electrophoresis; in short: as §2
T1 sequence (P11387 whole entry): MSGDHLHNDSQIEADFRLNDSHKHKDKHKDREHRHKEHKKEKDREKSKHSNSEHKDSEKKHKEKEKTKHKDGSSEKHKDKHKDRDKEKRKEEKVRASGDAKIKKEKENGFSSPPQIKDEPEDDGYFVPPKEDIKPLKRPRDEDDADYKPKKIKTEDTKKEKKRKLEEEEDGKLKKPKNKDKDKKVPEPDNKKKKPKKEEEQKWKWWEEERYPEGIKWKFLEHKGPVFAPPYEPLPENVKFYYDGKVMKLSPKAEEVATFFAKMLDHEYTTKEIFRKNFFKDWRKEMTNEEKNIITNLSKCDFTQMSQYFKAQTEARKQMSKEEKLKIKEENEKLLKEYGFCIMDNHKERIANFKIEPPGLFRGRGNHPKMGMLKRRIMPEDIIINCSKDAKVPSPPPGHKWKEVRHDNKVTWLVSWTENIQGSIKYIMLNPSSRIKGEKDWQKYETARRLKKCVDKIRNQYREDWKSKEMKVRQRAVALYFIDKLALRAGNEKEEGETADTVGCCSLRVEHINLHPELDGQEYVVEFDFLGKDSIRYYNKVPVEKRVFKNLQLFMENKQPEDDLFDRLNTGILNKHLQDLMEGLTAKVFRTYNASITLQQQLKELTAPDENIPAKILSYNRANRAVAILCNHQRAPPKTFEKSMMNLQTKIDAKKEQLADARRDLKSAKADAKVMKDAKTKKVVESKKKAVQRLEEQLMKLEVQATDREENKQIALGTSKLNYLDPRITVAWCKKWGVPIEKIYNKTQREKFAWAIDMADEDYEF

Cryptococcus neoformans = assay: Antimicrobial activity against Cryptococcus neoformans ATCC 52657; assay type: functional
In short: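 Grown in mycophil broth 72 h, hemocytometer-counted, diluted to 200,000 CFU/mL. Exposed to diluted samples in 96-well plates, maximum final 50 µg/mL (DMSO up to 2.5%), incubated 30 °C. A630 readout. MIC is the lowest concentration inhibiting 80% of growth versus controls; IC50 read from concentration versus % growth graphs.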

[6] = Cytotoxicity against human KB cells assessed as cell growth inhibition after 48 hrs by neutral red dye based assay; assay type: functional; in short: as §1
[7] = test system: Mycobacterium intracellulare; assay: Antimicrobial activity against Mycobacterium intracellulare ATCC 23068; assay type: functional
In short: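 Mycobacterium grown 72 h in Middlebrook medium with OADC supplement, diluted 1:30 in broth. Incubated at 37 °C with diluted samples in 96-well plates, highest final 50 µg/mL, DMSO at most 2.5%. Absorbance at 630 nm. MIC = lowest concentration with 80% growth inhibition relative to controls; IC50 from concentration versus % growth plots.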

[8] = Selectivity index, ratio of IC50 for human DNA topoisomerase 1 to IC50 for Candida albicans DNA topoisomerase 1
Staphylococcus aureus [9] = assay: Antimicrobial activity against Staphylococcus aureus ATCC 6538; assay type: functional
In short: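 Staphylococcus aureus grown 24 h in Eugon broth, diluted 1:50 in broth, added to serially diluted samples in 96-well plates (highest final DMSO 2.5%), incubated at 37 °C. Growth measured at 630 nm versus controls. MIC is the lowest concentration inhibiting 80% of growth; IC50 (50% inhibition) comes from concentration versus % growth plots.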

Candida albicans = assay: Antimicrobial activity against Candida albicans B311; assay type: functional
In short: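 Cultured in Sabouraud dextrose broth 24 h, counted by hemocytometer, diluted to 10,000 CFU/mL. Added to serially diluted samples in 96-well plates, top final concentration 50 µg/mL (≤2.5% DMSO), incubated 37 °C. Growth by A630. MIC is the lowest concentration giving 80% inhibition against controls; IC50 from concentration versus % growth plots.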

Staphylococcus aureus [10] = assay: Antimicrobial activity against methicillin-resistant Staphylococcus aureus; assay type: functional
In short: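 MRSA precultured 24 h, diluted 1:50 in broth, added to serially diluted samples in 96-well plates (highest final DMSO 2.5%), incubated at 37 °C. Growth measured as absorbance at 630 nm versus controls. MIC is the lowest concentration giving 80% inhibition; IC50 (50% inhibition) is read from concentration versus % growth plots.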

Aspergillus fumigatus = assay: Antimicrobial activity against Aspergillus fumigatus ATCC 26934; assay type: functional
In short: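 Aspergillus fumigatus spores released by scraping a slant, used on assay day, in mycophil broth. Broth microdilution in 96-well plates, highest final DMSO 2.5%, incubated at 30 °C. Growth read as absorbance at 630 nm versus controls. MIC is the lowest tested concentration giving 80% growth inhibition; IC50 (50% inhibition) comes from concentration versus % growth plots.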

Row | SMILES | IC50 at 48 h [1] [µg/mL] | IC50 [2] [µg/mL] | IC50 (Plasmodium falciparum) [µg/mL] | IC50 [3] [µg/mL] | IC50 [4] [µg/mL] | IC50 (Pseudomonas aeruginosa) [µg/mL] | IC50 [5] [µg/mL] | IC50 (DNA topoisomerase 1) [µM] | IC50 (Cryptococcus neoformans) [µg/mL] | MIC80 (Cryptococcus neoformans) [µg/mL] | IC50 [6] [µg/mL] | MIC80 [7] [µg/mL] | Ratio IC50 [8] | IC50 (Staphylococcus aureus [9]) [µg/mL] | IC50 (Candida albicans) [µg/mL] | MIC80 (Candida albicans) [µg/mL] | IC50 (Staphylococcus aureus [10]) [µg/mL] | MIC80 (Aspergillus fumigatus) [µg/mL]
1 | FC(F)(F)c1ccc(C[n+]2ccc3ccnc4c3c2-c2ccccc2-4)cc1.[Br-] | 6.4 | 0.78 | 0.0085 | 0.79 | 0.08 | 27 | 30 | 69.9 | 0.57 | 3.12 | 0.54 | 50 | 0.97 | 30 | 6.5 | 12.5 |  | 
2 | CC[n+]1c2c3c(nc(-c4ccccc4)cc3c3ccccc31)-c1ccccc1-2.[Br-] | 7.8 | 1.3 |  | 8 | 4 | 2 | < 6 | < 13.7 | 0.17 | 0.39 | 6.5 | 10 |  | 2 | 0.04 | 0.098 | 2 | 
3 | c1ccc2c(c1)-c1nccc3ccnc-2c13 [EUPOLAURIDINE] | > 10 |  |  |  | > 10 | 5 (≈ 24.5 µM) | 6.5 (≈ 31.8 µM) | 20.6 | 4.8 (≈ 23.5 µM) | 25 (≈ 122 µM) |  |  | 1.55 |  | 5.25 (≈ 25.7 µM) | 12.5 (≈ 61.2 µM) |  | 2 (≈ 9.79 µM)
4 | C[C@@H]1[C@H](O)[C@@H](C)/C=C/C=C/C=C/C=C/C=C/C=C/C=C/[C@H](O[C@@H]2O[C@H](C)[C@@H](O)[C@H](N)[C@@H]2O)C[C@@H]2O[C@](O)(C[C@@H](O)C[C@@H](O)[C@H](O)CC[C@@H](O)C[C@@H](O)CC(=O)O[C@H]1C)C[C@H](O)[C@H]2C(=O)O [AMPHOTERICIN B] |  |  |  |  |  |  |  |  |  | 0.078 (≈ 0.0844 µM) |  |  |  |  |  | 0.156 (≈ 0.169 µM) |  | 1.25 (≈ 1.35 µM)

Source: ChEMBL document CHEMBL3865847, “The synthesis and biological evaluation of alkyl and benzyl naphthyridinium analogs of eupolauridine as potential antimicrobial and cytotoxic agents” (Bioorg Med Chem, 2016)
